Assay results as given in publication PMC3529916 (Bioorganic & medicinal chemistry, 2012).
Entries after “also recorded” stand apart in the source; their conditions may differ.

How the values were obtained:
[1] = Metabolic stability using pooled human liver microsomes; format: in vitro ADME; conditions: 1 and 10 μM, up to 60 min
[2] = cited from earlier work
anxiety [3] = conditions: cited from earlier work; for Anti-conflict effect / Effect on non-suppressed responding / response rates: dose range 0.1 to 10 mg/kg
[4] = ref Bristol-Myers Squibb, unpublished results of Phase I trials; cited from earlier work
[5] = ref Mithridion, unpublished results; cited from earlier work
[6] = via hepatic enzymes; ref unpublished results; cited from earlier work
α3β3γ2 GABAA receptors = α3β3γ2 GABAA receptors (Rattus norvegicus, UniProt P18508+P20236); assay: Two-electrode voltage clamp, stimulation of GABA EC3 currents in Xenopus oocytes; format: cell-based; conditions: dose-response curves
α3β3γ2 GABAA receptors, sequence (P20236 29-493): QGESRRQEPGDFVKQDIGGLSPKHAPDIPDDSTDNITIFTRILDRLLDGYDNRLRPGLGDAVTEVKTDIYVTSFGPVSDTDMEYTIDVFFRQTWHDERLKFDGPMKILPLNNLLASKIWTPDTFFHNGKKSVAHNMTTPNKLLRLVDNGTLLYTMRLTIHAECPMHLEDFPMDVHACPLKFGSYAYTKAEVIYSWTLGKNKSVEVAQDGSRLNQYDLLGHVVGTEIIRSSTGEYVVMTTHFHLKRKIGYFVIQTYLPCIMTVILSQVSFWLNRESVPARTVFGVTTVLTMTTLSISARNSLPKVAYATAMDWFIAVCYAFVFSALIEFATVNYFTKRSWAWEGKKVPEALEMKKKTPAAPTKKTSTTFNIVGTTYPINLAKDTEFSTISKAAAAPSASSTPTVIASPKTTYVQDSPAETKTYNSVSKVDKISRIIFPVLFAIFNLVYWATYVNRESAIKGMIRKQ
α3β3γ2 GABAA receptors, sequence (P63079 26-473 partner): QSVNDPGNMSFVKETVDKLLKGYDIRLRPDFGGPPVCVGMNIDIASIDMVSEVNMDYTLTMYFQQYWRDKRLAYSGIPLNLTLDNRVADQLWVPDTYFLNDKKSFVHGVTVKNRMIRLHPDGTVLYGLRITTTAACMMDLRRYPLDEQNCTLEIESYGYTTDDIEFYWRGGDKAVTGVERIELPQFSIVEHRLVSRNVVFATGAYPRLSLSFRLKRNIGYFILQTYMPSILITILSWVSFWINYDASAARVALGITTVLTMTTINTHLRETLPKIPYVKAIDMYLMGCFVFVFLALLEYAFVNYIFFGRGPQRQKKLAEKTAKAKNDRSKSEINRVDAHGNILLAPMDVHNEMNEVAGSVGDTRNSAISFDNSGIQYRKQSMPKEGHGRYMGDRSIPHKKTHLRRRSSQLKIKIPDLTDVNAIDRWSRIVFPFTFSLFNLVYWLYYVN
α3β3γ2 GABAA receptors, sequence (P18508 39-466): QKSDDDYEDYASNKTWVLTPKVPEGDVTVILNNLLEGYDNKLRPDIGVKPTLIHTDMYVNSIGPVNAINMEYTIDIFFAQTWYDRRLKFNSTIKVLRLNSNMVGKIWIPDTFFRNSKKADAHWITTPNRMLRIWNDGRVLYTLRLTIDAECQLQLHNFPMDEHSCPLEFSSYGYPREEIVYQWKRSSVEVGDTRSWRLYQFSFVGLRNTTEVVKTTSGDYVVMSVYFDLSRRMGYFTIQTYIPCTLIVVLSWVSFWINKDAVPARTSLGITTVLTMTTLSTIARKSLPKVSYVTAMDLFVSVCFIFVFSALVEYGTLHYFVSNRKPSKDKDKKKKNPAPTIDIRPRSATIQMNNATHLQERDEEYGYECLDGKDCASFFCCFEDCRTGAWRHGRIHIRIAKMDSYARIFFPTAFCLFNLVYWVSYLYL
How it was run: (§1)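 Xenopus oocytes were injected with rat β3 and γ2 cDNAs plus α1, α2, α3 or α5. Follicle layers were removed 36 h later. Two-electrode voltage clamp was done at −60 mV and room temperature in XR buffer (pH 7.4, 5 mM HEPES). Test compound (0.1% DMSO final) was preapplied for 30 s, then coapplied with EC3 GABA until peak, with washes of up to 15 min. Curves were fitted to a four-parameter logistic.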

α1β3γ2 GABAA receptors = α1β3γ2 GABAA receptors (Rattus norvegicus, UniProt P18508+P62813); assay: as above; format: cell-based
α1β3γ2 GABAA receptors, sequence (P62813 28-455): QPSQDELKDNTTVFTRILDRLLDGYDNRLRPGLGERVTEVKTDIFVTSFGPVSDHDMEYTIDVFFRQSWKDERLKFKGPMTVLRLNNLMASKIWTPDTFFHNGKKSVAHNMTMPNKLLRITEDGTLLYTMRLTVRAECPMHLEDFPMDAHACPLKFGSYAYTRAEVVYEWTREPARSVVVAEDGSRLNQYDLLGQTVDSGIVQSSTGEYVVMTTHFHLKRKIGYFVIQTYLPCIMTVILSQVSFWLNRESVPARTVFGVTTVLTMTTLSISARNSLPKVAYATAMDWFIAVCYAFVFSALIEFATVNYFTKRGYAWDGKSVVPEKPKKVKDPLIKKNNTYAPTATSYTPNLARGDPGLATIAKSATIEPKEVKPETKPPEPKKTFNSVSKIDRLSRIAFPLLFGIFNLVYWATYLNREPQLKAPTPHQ
α1β3γ2 GABAA receptors, sequence (P63079 26-473 partner): as the sequence (P63079 26-473 partner) above
α1β3γ2 GABAA receptors, sequence (P18508 39-466): as the sequence (P18508 39-466) above
How it was run: as §1

α2β3γ2 GABAA receptors = α2β3γ2 GABAA receptors (Rattus norvegicus, UniProt P18508+P23576); assay: as above; format: cell-based; conditions: 100 nM
α2β3γ2 GABAA receptors, sequence (P23576 29-451): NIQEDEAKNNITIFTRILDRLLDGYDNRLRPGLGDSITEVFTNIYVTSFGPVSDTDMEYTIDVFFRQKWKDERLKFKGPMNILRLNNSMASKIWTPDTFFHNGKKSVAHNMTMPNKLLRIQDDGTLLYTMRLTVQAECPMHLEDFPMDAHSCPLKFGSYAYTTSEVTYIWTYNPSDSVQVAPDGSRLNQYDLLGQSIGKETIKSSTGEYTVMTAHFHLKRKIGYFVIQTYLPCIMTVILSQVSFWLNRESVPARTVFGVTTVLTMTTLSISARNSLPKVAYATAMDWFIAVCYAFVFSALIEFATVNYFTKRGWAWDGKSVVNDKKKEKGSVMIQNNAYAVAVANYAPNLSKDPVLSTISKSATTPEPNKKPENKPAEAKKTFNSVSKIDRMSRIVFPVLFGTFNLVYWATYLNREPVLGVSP
α2β3γ2 GABAA receptors, sequence (P63079 26-473 partner): as the sequence (P63079 26-473 partner) above
α2β3γ2 GABAA receptors, sequence (P18508 39-466): as the sequence (P18508 39-466) above
How it was run: as §1

α5β3γ2 GABAA receptors = α5β3γ2 GABAA receptors (Rattus norvegicus, UniProt P18508+P19969); assay: as above; format: cell-based
α5β3γ2 GABAA receptors, sequence (P19969 32-464 limits assumed): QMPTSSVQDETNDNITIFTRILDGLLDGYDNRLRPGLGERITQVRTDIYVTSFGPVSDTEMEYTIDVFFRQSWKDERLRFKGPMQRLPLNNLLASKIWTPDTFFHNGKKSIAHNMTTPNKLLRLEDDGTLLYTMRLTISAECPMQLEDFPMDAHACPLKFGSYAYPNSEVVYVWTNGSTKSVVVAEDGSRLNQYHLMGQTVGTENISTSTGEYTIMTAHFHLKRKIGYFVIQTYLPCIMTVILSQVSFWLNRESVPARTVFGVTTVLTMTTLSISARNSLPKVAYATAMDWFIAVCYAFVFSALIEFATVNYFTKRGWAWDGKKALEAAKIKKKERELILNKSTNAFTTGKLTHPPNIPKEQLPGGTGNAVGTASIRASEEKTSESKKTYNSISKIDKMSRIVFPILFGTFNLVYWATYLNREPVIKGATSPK
α5β3γ2 GABAA receptors, sequence (P63079 26-473 partner): as the sequence (P63079 26-473 partner) above
α5β3γ2 GABAA receptors, sequence (P18508 39-466): as the sequence (P18508 39-466) above
How it was run: as §1

anxiety [7] = assay: Light/dark cycle test; format: in vivo, mouse
locomotor activity = assay: Locomotor activity test; format: in vivo, mouse
[8] = tested on: neuropathic and inflammatory pain; conditions: cited from earlier work
[9] = positive control, 3 mg/kg, i.p.

SMILES: C#Cc1ccc2c(c1)C(c1ccccn1)=NCc1c(C(=O)O)ncn1-2 [compound 5]
- Metabolic stability on human liver microsomes, in words [1]: did not exhibit any metabolism

SMILES: C#Cc1ccc2c(c1)C(c1ccccc1)=NCc1c(C(=O)OCC)ncn1-2 [compound 1]
- Preclinical safety and efficacy, in words [2]: safe and effective
- Side effects, in words (anxiety [3]): lacked sedative, ataxic, muscle relaxant and amnestic side effects
- Anti-conflict effect (anxiety [3]): anti-conflict effect
- Effect on non-suppressed responding / response rates (anxiety [3]): without producing diazepam-like alterations
- Safety in humans [4]: safe in humans
- Stability in human tissues, in words [5]: stable in human blood, plasma, brain and kidney
- Metabolic transformation in human liver, in words [6]: largely transformed into the inactive metabolite XHe-II-053-acid (4)

SMILES: C#Cc1ccc2c(c1)C(c1ccccn1)=NCc1c(C(=O)NC)ncn1-2 [compound 7, 8-Ethynyl-N-methyl-6-(pyridine-2-yl)-4H-benzo-[f]-imidazo-[1,5-a]-[1,4]-diazepine-3-carboxamide]
- Metabolic stability on human liver microsomes, in words [1]: much more stable on human liver microsomes than 1
- Relative potency, in words (α3β3γ2 GABAA receptors): relatively less potent than 8

SMILES: C#Cc1ccc2c(c1)C(c1ccccc1F)=NCc1c(C(=O)NC)ncn1-2 [compound 8, 8-Ethynyl-N-methyl-6-(2-fluorophenyl)-4H-benzo-[f]-imidazo-[1,5-a]-[1,4]-diazepine-3-carboxamide]
- Metabolic stability on human liver microsomes, in words [1]: significantly more stable than the corresponding ethyl ester analog 3

SMILES: C#Cc1ccc2c(c1)C(c1ccccc1F)=NCc1c(C(=O)OCC)ncn1-2 [compound 3]
- Metabolic stability on human liver microsomes, in words [1]: underwent biotransformation almost quantitatively; also recorded: not very stable
- Anti-conflict effect (anxiety [3]): robust anti-conflict effect
- Effect on non-suppressed responding / response rates (anxiety [3]): some reduction in response rates at the highest dose tested

SMILES: C#Cc1ccc2c(c1)C(c1ccccc1)=NCc1c(C(=O)O)ncn1-2 [compound 4]
- Metabolic stability on human liver microsomes, in words [1]: did not exhibit any metabolism

SMILES: C#Cc1ccc2c(c1)C(c1ccccc1)=NCc1c(C(=O)NC)ncn1-2 [compound 6, 8-Ethynyl-N-methyl-6-phenyl-4H-benzo-[f]-imidazo-[1,5-a]-[1,4]-diazepine-3-carboxamide]
- Metabolic stability on human liver microsomes, in words [1]: decreased rate of metabolism; also recorded: much more stable on human liver microsomes than 1
- Efficacy, in words (α1β3γ2 GABAA receptors; 100 nM): very weak agonistic effects
- Efficacy, in words (α1β3γ2 GABAA receptors; higher concentration): antagonist
- Efficacy, in words (α2β3γ2 GABAA receptors): very weak agonistic effects
- Efficacy, in words (α5β3γ2 GABAA receptors; 100 nM): very weak agonistic effects
- Efficacy, in words (α5β3γ2 GABAA receptors; higher concentration): antagonist

SMILES: CN1C(=O)CN=C(c2ccccc2)c2cc(Cl)ccc21 [Diazepam, reference compound]
- Anxiolytic activity (time spent in the lighted area vs vehicle) (anxiety [7]; [9]): significantly anxiolytic
- Locomotor activity vs vehicle (locomotor activity; [9]): significantly reduced locomotor activity

SMILES: C#Cc1ccc2c(c1)C(c1ccccn1)=NCc1c(-c3nc(C(C)C)no3)ncn1-2 [compound 12, 5-(8-Ethynyl-6-(pyridin-2-yl)-4H-benzo-[f]-imidazo-[1,5-a]-[1,4]-diazepine-3-yl)-3-isopropyl-1,2,4-oxadiazole]
- Metabolic stability on human liver microsomes, in words [1]: significantly more stable than 1 and 2 respectively
- Relative potency, in words (α3β3γ2 GABAA receptors): far less potent than 6 and 11

SMILES: C#Cc1ccc2c(c1)C(c1ccccn1)=NCc1c(C(=O)OCC)ncn1-2 [compound 2]
- Metabolic stability on human liver microsomes, in words [1]: minimal metabolism
- Side effects, in words (anxiety [3]): lacked sedative, ataxic, muscle relaxant and amnestic side effects
- Anti-conflict effect (anxiety [3]): anti-conflict effect
- Effect on non-suppressed responding / response rates (anxiety [3]): without producing diazepam-like alterations
- Tolerance development (analgesic activity, chronic versus acute treatment) ([8]; 9-day chronic treatment period): no loss of analgesic activity
- Sedation and motor impairment ([8]; at doses producing maximal antihyperalgesia): devoid of sedation and motor impairment

SMILES: C#Cc1ccc2c(c1)C(c1ccccc1)=NCc1c(-c3nc(C(C)C)no3)ncn1-2 [compound 11]
- Metabolic stability on human liver microsomes, in words [1]: significantly more stable than 1 and 2 respectively; also recorded: much more stable on human liver microsomes than 1
- Anxiolytic activity (time spent in the lighted area vs vehicle) (anxiety [7]; 10 and 100 mg/kg): significant anxiolytic activity
- Locomotor activity vs vehicle (locomotor activity; 10 and 100 mg/kg): significantly increased locomotor activity
- Sedation / ataxia, in words (locomotor activity; 10 and 100 mg/kg): devoid of sedative properties; also recorded: no effects from either ataxia or sedation; also recorded: no sedative properties
